This excerpt belongs to a sample that is enriched for hits.
H69AR growth 86K = proliferation blockers of H69AR lung cancer cells, primary screen, cell-based, human, 86K library; H69AR lung tumor viability, ATP luminescence, 72 h; hits give low values; viability, % at 10 µM; 6% of 85,000 active; AID 598, 2007;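 active = viability at or below 40%; inactive = viability above 40%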;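 also: multidrug resistant small cell line overexpressing MRP-1 efflux transporter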
PTEN del growth = growth suppression of PTEN-null HCT116, primary screen, cell-based, CellTiter-Glo; viability, % at 10 µM; HCT116 PTEN-null viability, 60 h; hits give low values; 1.2% of 140,000 active;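 active = viability at or below a set limit, 4 SD under the median of all tested compounds, cut at about 3.7% in these data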;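 also: PTEN knockout HCT116 line with beta catenin targeted HCT116 as companion control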
Lung fibro prol = antiproliferative effect on LL 47 fibroblasts – human, LL 47 cells, CellTiter-Glo luminescence, primary screen. LL 47 human lung fibroblast viability, ATP luminescence; hits give low values. AID 719, 2007. viability, % at 10 µM. 1.1% of 85,000 active;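 active = viability at or below 50% in the single dose screen; inactive = viability above 50%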;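 also: compound exposure lasted 72 h before the ATP readout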
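Test system: LL 47 human lung fibroblasts / Quantity: 1,150 cells in each well / Medium: IMEM growth medium with 15% fetal bovine serum / Incubation: 72 h compound exposure at 37 °C after overnight plating / Detection: CellTiter-Glo luminescence measuring cellular ATP / Read-out: % viability versus median cells-only luminescence / Benchmarks: cell-only wells, no compound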
HCT116 bCat-KO = primary screen for growth suppressors in beta-catenin knockout HCT116 cells (colon tumor, human) | HCT116 beta-catenin knockout viability, CellTiter-Glo, 60 h; hits give low values | viability, % at 10 µM | 1.5% of 140,000 active | AID 818, 2007;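 active = viability at or under a set limit, the compound median less 4 SD, cut at about 6% in these data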
HUVEC prolif 384 = inhibitors of HUVEC proliferation, primary screen, cell-based, 384-well. AID 648, 2007. 1.1% of 86,000 active. viability, % at 10 µM (by protocol). CellTiter-Glo luminescence, 72 h; hits give low values;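 active = viability at or below 30%; inactive = viability above 30%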
A number is an active result; i = inactive; nt = not tested or not shown.

SMILES | H69AR growth 86K | PTEN del growth | Lung fibro prol | HCT116 bCat-KO | HUVEC prolif 384
Cc1c(Cl)cccc1NC(=O)c1ccc(OCC(=O)NCc2ccccc2)cc1 | nt | i | nt | i | nt
CC(C)(C)/C(O)=C/c1nc2ccccc2[nH]c1=O | nt | i | nt | i | nt
CCc1nnc(NC(=O)c2ccc(S(=O)(=O)N(CC(C)C)CC(C)C)cc2)o1 | 25.1 | i | i | i | i
COc1ccccc1C(CCNS(=O)(=O)c1ccc(C)cc1)c1ccco1 (configuration not stated) | nt | i | nt | i | nt
CCC1=Nc2cc(C(=O)NCCCOC(C)C)ccc2Sc2ccccc21 | 26 | i | i | i | i
C=CCn1c(=O)/c(=C/c2cc(OC)c(OC)c(OC)c2)s/c1=C(/C#N)c1nc2ccccc2n1C | 10 | i | i | i | i
CCOC(=O)Cn1c2ccccc2c2nc3ccccc3nc21 | 6.1 | i | i | i | i
CCOc1cccc2cc(C(=O)Nc3nccs3)c(=O)oc12 | nt | i | nt | i | nt
NC(=S)NNC(=O)Nc1ccc(Cl)c(Cl)c1 | nt | i | nt | i | nt
O=c1c2ccccc2nc2c3ccccc3c(NCc3ccco3)nn12 | i | i | i | i | i
O=C(Nc1nc2ccccc2[nH]1)c1ccc(Cl)c(S(=O)(=O)N2CCCC2)c1 | 12 | i | i | i | i
Cc1coc(NC(=O)CSc2nc(-c3ccncc3)cc(C(F)(F)F)c2C#N)n1 | 38 | i | i | i | i
C=CCSc1cc(C)nc2c(-c3ccc(Cl)cc3)c(C)nn12 | 36.1 | i | i | i | i
CC(C)(C)c1cc(NCCCn2ccnc2)n2ncc(-c3ccc(Cl)cc3)c2n1 | 5.2 | i | 45 | i | 8.7
CC(C)C1Cc2c(sc3[nH]c(=S)n(Cc4ccccc4)c(=O)c23)CO1 (configuration not stated) | 25 | i | i | i | 7.0
O=C(c1cc2ccccc2[nH]1)N1CCOCC1 | nt | i | nt | i | nt
COc1ccc(C(=O)Nc2ccccc2C(=O)N(Cc2ccco2)C(C(N)=O)C(C)C)cc1 (configuration not stated) | 5.6 | 1.0 | 42 | 1.1 | i
Cc1[nH]c(=O)c(C#N)c2c1CSC(C)(C)C2 | i | i | i | i | i
COc1cccc(C2C(C(=O)Nc3ccccc3)=C(C)N=c3s/c(=C/c4ccc(OCC(=O)O)cc4)c(=O)n32)c1 (configuration not stated) | nt | i | nt | i | nt
COc1cccc(-c2nc(NC(C)(C)C)c3ccccc3n2)c1O | 33 | i | i | i | i
CCOc1cccc2cc(-c3csc(NC(=O)CCC(=O)N4CCN(C)CC4)n3)c(=O)oc12 | 32.8 | nt | i | nt | i
CCCNC1=C(N(C(C)=O)c2cccc(F)c2)C(=O)c2ccccc2C1=O | nt | 0.8 | nt | 1.0 | nt
NC(N)=N/N=C/c1ccc(OCc2ccccc2)cc1 | nt | 1.8 | nt | 1.7 | nt
O=C(NNC(=S)NC(=O)c1ccccc1[N+](=O)[O-])c1ccccc1 | 25 | i | i | i | i
O=C(CNC(=O)c1ccc(Cl)cc1Cl)NCCCn1ccnc1 | i | i | i | i | i
SMILES | H69AR growth 86K | PTEN del growth | Lung fibro prol | HCT116 bCat-KO | HUVEC prolif 384
CCCCn1cnc2cc(NCc3ccncc3)ccc21 | i | i | i | i | i
Cc1ccc(C2Oc3ccccc3C3=C2C(c2cccs2)n2ncnc2N3)cc1 (configuration not stated) | 18 | i | 44 | i | i
Cc1ccc(CN(CC(=O)NC2CCCC2)C(=O)CSc2nnc(COc3ccccc3)o2)cc1 | 16.5 | i | i | i | i
Cc1cccc(C)c1C(OCCN(C)C)C1CCCCC1 (configuration not stated) | nt | i | nt | i | nt
COc1ccc(C(=O)Nc2ccccc2C(N)=O)cc1 | i | i | i | i | i
Cc1cccc(Nc2nc(N)c([N+](=O)[O-])c(N3CC(C)CC(C)C3)n2)c1 (configuration not stated) | nt | 1.8 | nt | 1.4 | nt
CN(C)CCCn1c(SCC(=O)Nc2sc3c(c2C#N)CCCC3)nnc1-c1ccncc1 | nt | i | nt | i | nt
O=S(=O)(/N=C(/Sc1ccccc1)c1ccccc1)c1ccccc1 | 26 | i | i | i | i
CON1C(=O)C(=O)N(OC)C2CCCCC21 (configuration not stated) | nt | i | nt | i | nt
COc1ccc(-c2nnc(NC(=O)c3ccc(S(=O)(=O)N4CCc5ccccc5C4)cc3)o2)cc1 | 18 | i | i | i | 13
COc1ccc(C(=O)Nc2ccc(N3CCN(C(=O)C(C)C)CC3)cc2)cc1[N+](=O)[O-] | nt | i | nt | i | nt
COc1ccc(N(C(=O)c2ccco2)S(=O)(=O)c2cc(Cl)c(Cl)cc2Cl)cc1 | 20 | i | i | i | i
Cc1cccc2sc(NNC(=O)c3ccc(S(=O)(=O)N4CC(C)CC(C)C4)cc3)nc12 (configuration not stated) | nt | 1.9 | nt | 2.2 | nt
Cn1c(SCC(=O)N2c3ccccc3Sc3ccccc32)nc2ccccc21 | nt | i | nt | i | nt
COc1ccc(/C(N)=N/OC(=O)CSc2ccccc2)cc1OC | i | i | i | i | i
Cc1nn(-c2ccccc2)c2c1/C(=N/O)CC(C)(C)C2 | 30.0 | i | i | i | i
CCCCCCCCC[n+]1cccc2c3ccccc3ccc21 | nt | 1.2 | nt | 1.2 | nt
COc1ccc2[nH]c3nc(SCC(=O)Nc4ccc5c(c4)OCO5)nnc3c2c1 | nt | i | nt | i | nt
O=c1c2c(nc3c(-c4cccc(Br)c4)c[nH]n13)CCCC2 | 20 | i | i | i | i
COc1ccc(NC(=O)CSc2nc3ccccc3c(=O)n2CCC(=O)N2CCCCC2)cc1 | 39.6 | i | i | i | i
CCCSc1ccc2nc(NC(=O)OC)[nH]c2c1 | 20 | i | i | i | i
Clc1ccc(C2C3=C(Nc4ncnn42)c2ccccc2CC3)cc1 (configuration not stated) | 13 | i | i | i | i
Cc1ccc(NC(=O)c2cc(NC(=O)c3ccco3)ccc2N2CCOCC2)cc1 | i | i | i | i | i
CCOc1cc2[nH]c(=O)n(CCCCCC(=O)NCc3ccc4c(c3)OCO4)c(=O)c2cc1OCC | 18 | nt | 34 | nt | i
CCSC1(SCC)N=C(N)C2(C#N)C(c3ccccc3)NC3=C(CCC3)C12C#N (configuration not stated) | i | i | i | i | i
CCCn1c(Nc2nc3ccccc3n2C)nc2ccccc21 | 3.1 | 2.0 | i | 2.2 | 3.0

Compound activity from PubChem BioAssay.
